Experiments:
Format in all cases: functional
CCRF-CEM [1] = experiment: Antiproliferative activity against human CCRF-CEM cells assessed as cell viability at 25 uM after 72 hrs by MTT assay; conditions: read-out: Activity
Method in brief: (§1)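 MTT viability assay in CCRF-CEM and MCF-7 cells after 72 h exposure at 25, 50, 100 and 200 µM. Results are relative to control cells without inhibitor in 0.5% DMSO. Done in triplicate; values are means ± SD of three independent experiments.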

CCRF-CEM [2] = experiment: Antiproliferative activity against human CCRF-CEM cells assessed as cell viability at 50 uM after 72 hrs by MTT assay; conditions: read-out: Activity; method in brief: as §1
CCRF-CEM [3] = experiment: Antiproliferative activity against human CCRF-CEM cells assessed as cell viability at 100 uM after 72 hrs by MTT assay; conditions: read-out: Activity; method in brief: as §1
CCRF-CEM [4] = experiment: Antiproliferative activity against human CCRF-CEM cells assessed as cell viability at 200 uM after 72 hrs by MTT assay; conditions: read-out: Activity; method in brief: as §1
MCF7 [5] = experiment: Antiproliferative activity against human MCF7 cells assessed as cell viability at 25 uM after 72 hrs by MTT assay; conditions: MCF7, 72 h, read-out: Activity; method in brief: as §1
MCF7 [6] = experiment: Antiproliferative activity against human MCF7 cells assessed as cell viability at 50 uM after 72 hrs by MTT assay; conditions: MCF7, 72 h, read-out: Activity; method in brief: as §1
MCF7 [7] = experiment: Antiproliferative activity against human MCF7 cells assessed as cell viability at 100 uM after 72 hrs by MTT assay; conditions: MCF7, 72 h, read-out: Activity; method in brief: as §1
MCF7 [8] = experiment: Antiproliferative activity against human MCF7 cells assessed as cell viability at 200 uM after 72 hrs by MTT assay; conditions: MCF7, 72 h, read-out: Activity; method in brief: as §1
Candida albicans [9] = experiment: Growth inhibition of Candida albicans ATCC 90028 at 16 ug/ml incubated for 18 hrs at 35 degC by broth microdilution method relative to control; conditions: ATCC 90028, 18 h, read-out: GI
Candida albicans [10] = experiment: Growth inhibition of Candida albicans ATCC 90028 at 16 ug/ml incubated for 48 hrs at 35 degC by broth microdilution method relative to control; conditions: ATCC 90028, 48 h, read-out: GI
Candida albicans [11] = experiment: Growth inhibition of Candida albicans ATCC 90028 at 8 ug/ml incubated for 18 hrs at 35 degC by broth microdilution method relative to control; conditions: ATCC 90028, 18 h, read-out: GI
Candida albicans [12] = experiment: Growth inhibition of Candida albicans ATCC 90028 at 8 ug/ml incubated for 48 hrs at 35 degC by broth microdilution method relative to control; conditions: ATCC 90028, 48 h, read-out: GI
Candida albicans [13] = experiment: Growth inhibition of Candida albicans ATCC 90028 at 4 ug/ml incubated for 18 hrs at 35 degC by broth microdilution method relative to control; conditions: ATCC 90028, 18 h, read-out: GI
Candida albicans [14] = experiment: Growth inhibition of Candida albicans ATCC 90028 at 8 ug/ml incubated for 4 hrs at 35 degC by broth microdilution method relative to control; conditions: ATCC 90028, 4 h, read-out: GI
Candida albicans [15] = experiment: Growth inhibition of Candida albicans ATCC 90028 at 2 ug/ml incubated for 18 hrs at 35 degC by broth microdilution method relative to control; conditions: ATCC 90028, 18 h, read-out: GI
Candida albicans [16] = experiment: Growth inhibition of Candida albicans ATCC 90028 at 2 ug/ml incubated for 4 hrs at 35 degC by broth microdilution method relative to control; conditions: ATCC 90028, 4 h, read-out: GI
Candida albicans [17] = experiment: Growth inhibition of Candida albicans ATCC 90028 at 1 ug/ml incubated for 18 hrs at 35 degC by broth microdilution method relative to control; conditions: ATCC 90028, 18 h, read-out: GI
Candida albicans [18] = experiment: Growth inhibition of Candida albicans ATCC 90028 at 1 ug/ml incubated for 4 hrs at 35 degC by broth microdilution method relative to control; conditions: ATCC 90028, 4 h, read-out: GI
Candida albicans [19] = experiment: Growth inhibition of Candida albicans ATCC 90028 at 0.5 ug/ml incubated for 18 hrs at 35 degC by broth microdilution method relative to control; conditions: ATCC 90028, 18 h, read-out: GI
Candida albicans [20] = experiment: Growth inhibition of Candida albicans ATCC 90028 at 0.5 ug/ml incubated for 4 hrs at 35 degC by broth microdilution method relative to control; conditions: ATCC 90028, 4 h, read-out: GI
Candida albicans [21] = experiment: Growth inhibition of Candida albicans ATCC 90028 at 0.25 ug/ml incubated for 18 hrs at 35 degC by broth microdilution method relative to control; conditions: ATCC 90028, 18 h, read-out: GI
Candida albicans [22] = experiment: Growth inhibition of Candida albicans ATCC 90028 at 0.25 ug/ml incubated for 4 hrs at 35 degC by broth microdilution method relative to control; conditions: ATCC 90028, 4 h, read-out: GI
Candida albicans [23] = experiment: Growth inhibition of Candida albicans ATCC 90028 at 0.125 ug/ml incubated for 18 hrs at 35 degC by broth microdilution method relative to control; conditions: ATCC 90028, 18 h, read-out: GI
Candida albicans [24] = experiment: Growth inhibition of Candida albicans ATCC 90028 at 0.125 ug/ml incubated for 4 hrs at 35 degC by broth microdilution method relative to control; conditions: ATCC 90028, 4 h, read-out: GI
Candida albicans [25] = experiment: Growth inhibition of Candida albicans ATCC 90028 at 0.0625 ug/ml incubated for 18 hrs at 35 degC by broth microdilution method relative to control; conditions: ATCC 90028, 18 h, read-out: GI
Candida albicans [26] = experiment: Growth inhibition of Candida albicans ATCC 90028 at 0.0625 ug/ml incubated for 4 hrs at 35 degC by broth microdilution method relative to control; conditions: ATCC 90028, 4 h, read-out: GI
Candida albicans [27] = experiment: Growth inhibition of Candida albicans ATCC 90028 at 0.0313 ug/ml incubated for 18 hrs at 35 degC by broth microdilution method relative to control; conditions: ATCC 90028, 18 h, read-out: GI
Candida albicans [28] = experiment: Growth inhibition of Candida albicans ATCC 90028 at 0.0313 ug/ml incubated for 4 hrs at 35 degC by broth microdilution method relative to control; conditions: ATCC 90028, 4 h, read-out: GI
Candida albicans [29] = experiment: Fungicidal activity against Candida albicans ATCC 90028 assessed as log reduction in cell viability at 16 ug/ml after 48 hrs at 35 degC
Method in brief: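 MFC assay on C. albicans ATCC 90028 following M27-A3, at the molar equivalent of 16 µg/mL. CFU of treated cells were compared with CFU of the untreated inoculum. Activity is given as lg R = lg CFU/mL control − lg CFU/mL treated, and lg R ≥3 was defined as fungicidal. Values are means of two independent experiments.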

| Compound | viability at 25 µM (CCRF-CEM [1]) [%] | viability at 50 µM (CCRF-CEM [2]) [%] | viability at 100 µM (CCRF-CEM [3]) [%] | viability at 200 µM (CCRF-CEM [4]) [%] | viability at 25 µM (MCF7 [5]) [%] | viability at 50 µM (MCF7 [6]) [%] | viability at 100 µM (MCF7 [7]) [%] | viability at 200 µM (MCF7 [8]) [%] | inhibition of growth at 16 µg/mL (Candida albicans [9]) [%] | inhibition of growth at 16 µg/mL (Candida albicans [10]) [%] | inhibition of growth at 8 µg/mL (Candida albicans [11]) [%] | inhibition of growth at 8 µg/mL (Candida albicans [12]) [%] | inhibition of growth at 4 µg/mL (Candida albicans [13]) [%] | inhibition of growth at 8 µg/mL (Candida albicans [14]) [%] | inhibition of growth at 2 µg/mL (Candida albicans [15]) [%] | inhibition of growth at 2 µg/mL (Candida albicans [16]) [%] | inhibition of growth at 1 µg/mL (Candida albicans [17]) [%] | inhibition of growth at 1 µg/mL (Candida albicans [18]) [%] | inhibition of growth at 0.5 µg/mL (Candida albicans [19]) [%] | inhibition of growth at 0.5 µg/mL (Candida albicans [20]) [%] | also measured |
| --- | --- | --- | --- | --- | --- | --- | --- | --- | --- | --- | --- | --- | --- | --- | --- | --- | --- | --- | --- | --- | --- |
| COC(C(=O)OC(C)Cn1cnc2c1c(=O)n(C)c(=O)n2C)c1cccc2ccccc12 (configuration not stated) | 96.6 | 87.9 | 51.4 | 34.6 | 92.6 | 87.7 | 83.3 | 76.9 | 99.8 | 99.4 | 100 | 99.6 | 99.5 | 99 | 99.9 | 99.3 | 100 | 99.3 | 100 | 99.1 | inhibition of growth at 0.25 µg/mL (Candida albicans [21]): 99.9%; inhibition of growth at 0.25 µg/mL (Candida albicans [22]): 98.9%; inhibition of growth at 0.125 µg/mL (Candida albicans [23]): 100%; inhibition of growth at 0.125 µg/mL (Candida albicans [24]): 100%; inhibition of growth at 0.0625 µg/mL (Candida albicans [25]): 100%; inhibition of growth at 0.0625 µg/mL (Candida albicans [26]): 100%; inhibition of growth at 0.0313 µg/mL (Candida albicans [27]): 100%; inhibition of growth at 0.0313 µg/mL (Candida albicans [28]): 99.5%; log(activity) (Candida albicans [29]): 0.5 |
| CC(Cn1cnc2c1c(=O)n(C)c(=O)n2C)OC(=O)C(c1ccccc1)c1ccccc1 (configuration not stated) | 84.8 | 33.1 | 30.5 | 2.5 | 89.5 | 75.2 | 67.3 | 43.5 | 99.9 | 99.1 | 99.9 | 99.1 | 100 | 99.2 | 99.8 | 99.2 | 99.6 | 99.4 | 99.6 | 99.1 | inhibition of growth at 0.25 µg/mL (Candida albicans [21]): 99.3%; inhibition of growth at 0.25 µg/mL (Candida albicans [22]): 99.1%; inhibition of growth at 0.125 µg/mL (Candida albicans [23]): 100%; inhibition of growth at 0.125 µg/mL (Candida albicans [24]): 99.8%; inhibition of growth at 0.0625 µg/mL (Candida albicans [25]): 100%; inhibition of growth at 0.0625 µg/mL (Candida albicans [26]): 99.3%; inhibition of growth at 0.0313 µg/mL (Candida albicans [27]): 100%; inhibition of growth at 0.0313 µg/mL (Candida albicans [28]): 99.9%; log(activity) (Candida albicans [29]): 0.1 |
| CC(Cn1cnc2c1c(=O)n(C)c(=O)n2C)OCc1cn(-c2cccc3ccccc23)nn1 (configuration not stated) | 90 | 67.7 | 34.2 | 4.1 | 93.5 | 91.9 | 93.3 | 77 | 99.6 | 99.1 | 99.9 | 99.6 | 99.8 | 99.6 | 99.8 | 99.2 | 99.7 | 99.5 | 99.7 | 99.3 | inhibition of growth at 0.25 µg/mL (Candida albicans [21]): 99.8%; inhibition of growth at 0.25 µg/mL (Candida albicans [22]): 99.5%; inhibition of growth at 0.125 µg/mL (Candida albicans [23]): 100%; inhibition of growth at 0.125 µg/mL (Candida albicans [24]): 99.7%; inhibition of growth at 0.0625 µg/mL (Candida albicans [25]): 100%; inhibition of growth at 0.0625 µg/mL (Candida albicans [26]): 99.8%; inhibition of growth at 0.0313 µg/mL (Candida albicans [27]): 99.9%; inhibition of growth at 0.0313 µg/mL (Candida albicans [28]): 99.1%; log(activity) (Candida albicans [29]): 0.5 |
